Key:
[1] = tested on: H. pylori Rif-resistant, Mtz-resistant strains; experiment: MIC comparison, H. pylori resistant mutant panel; type: cell-based, Helicobacter pylori
[2] = tested on: C. difficile UNT103-1 (VA11); experiment: Hamster C. difficile infection model; type: in vivo, Golden Syrian hamsters
Method in brief: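 Male Golden Syrian hamsters (80-90 g), singly housed, were infected orally by gavage three times with a sporulation-medium culture diluted to OD600 1 (~1.0 × 10^9 CFU/mL). […] Starting 18 h later (day 2), test compound, comparators or vehicle were given QD by oral gavage for 5 days. Survival was monitored through day 21.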

[3] = tested on: H. pylori SS1 (CagA+, VacA+); experiment: Mouse H. pylori infection model; type: in vivo, C57/BL6 mice; conditions: 45 mg/kg bid oral, 7 days, day 7
Method in brief: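 Male C57/BL6 mice (20-25 g) received 0.25 mL gavage inocula on three days (6.40, 6.90, 7.15 log₁₀ CFU). Inocula were 5-day Columbia laked-horse-blood-agar growth suspended in saline to OD530 1.5-2.0. From 7 days post-inoculation, test compound, controls or vehicle were dosed bid by gavage for 7 days. Stomach CFU were counted ~18-20 h post-dose on Dent-supplemented plates (microaerobic, 37 °C, 6-7 days); LOQ <2.35 log₁₀ CFU/stomach.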

C. difficile MMX 4381 = experiment: Spontaneous resistance frequency and MPC; type: cell-based, Clostridioides difficile
H. pylori MMX 3719 = experiment: Spontaneous resistance frequency and MPC; type: cell-based, Helicobacter pylori
G. Vaginalis MMX 5973 = experiment: Spontaneous resistance frequency and MPC; type: cell-based, Gardnerella vaginalis
[4] = tested on: G. vaginalis contemporary clinical isolates; experiment: MIC against contemporary clinical isolates; type: cell-based, Gardnerella vaginalis
[5] = tested on: C. difficile contemporary clinical isolates; experiment: MIC against contemporary clinical isolates; type: cell-based, Clostridioides difficile
Tissue distribution = type: in vivo, Sprague–Dawley rats
[6] = tested on: H. pylori contemporary clinical isolates; experiment: MIC against contemporary clinical isolates; type: cell-based, Helicobacter pylori
[7] = tested on: clinical isolates of H. pylori, C. difficile, and G. vaginalis; experiment: MIC against contemporary clinical isolates; type: cell-based
[8] = C. difficile MMX 4381, conc. 1 μg/mL
[9] = C. difficile MMX 4381, conc. 2 μg/mL
[10] = C. difficile MMX 4381, conc. 4 μg/mL
[11] = H. pylori MMX 3719, conc. 0.5 μg/mL
[12] = H. pylori MMX 3719, conc. 1 μg/mL
[13] = H. pylori MMX 3719, conc. 2 μg/mL
[14] = H. pylori MMX 3719, conc. 4 μg/mL
[15] = G. Vaginalis MMX 5973, conc. 0.5 μg/mL
[16] = G. Vaginalis MMX 5973, conc. 1 μg/mL
[17] = G. Vaginalis MMX 5973, conc. 2 μg/mL
[18] = G. Vaginalis MMX 5973, conc. 4 μg/mL
[19] = C. difficile isolates China (N = 46)
[20] = C. difficile isolates USA (N = 50)
[21] = H. pylori isolates China (N = 49)

SMILES: CO[C@H]1/C=C/O[C@@]2(C)Oc3c(C)c(O)c4c(c3C2=O)C2=NC3(CCN(CCn5c([N+](=O)[O-])cnc5C)CC3)NC2=C(NC(=O)/C(C)=C\C=C\[C@H](C)[C@H](O)[C@@H](C)[C@@H](O)[C@@H](C)[C@H](OC(C)=O)[C@@H]1C)C4=O [Compound 10, 4-Deoxy-3,4-[2-spiro-[1-[2-(2-methyl-5-nitro-imidazol-1-yl)ethyl]-piperidin-4-yl]]-(1H)-imidazo-(2,5-dihydro)rifamycin S]
- fold more active than the 1:1 molar combination of the parent drugs ([1]; Mtz-resistant strain (CB1573)): 1- to 125 fold
- fold more active than the 1:1 molar combination of the parent drugs ([1]; Rif-resistant strains (CB1902, CB1903 and CB1614)): 4- to 128 fold
- fold more active than Rif, Rbt, or Mtz ([1]; dual Rif-resistant, Mtz-resistant strains (CB1771 and CB1893)): 32- to 64 fold
- mortality ([2]; 5 mg/kg QD oral, days 7–9): 10–30%
- survival ([2]; 5 mg/kg QD oral, during the 5-day dosing regimen): 100%
- survival ([2]; 15 mg/kg QD oral days 2–6, through day 21): 100%
- survival ([2]; 45 mg/kg QD oral days 2–6, through day 21): 100%
- mean bacterial stomach titer [3]: 1.70 log10 CFU
- resistant colonies identified, test 1 (C. difficile MMX 4381; C. difficile MMX 4381, conc. 0.5 μg/mL): 0
- spontaneous resistance frequency (C. difficile MMX 4381; C. difficile MMX 4381, conc. 0.5 μg/mL, inoculum 1.23 × 10^9 CFU): 8 × 10^–10
- resistant colonies identified, mean (C. difficile MMX 4381; [8]): 0
- resistant colonies identified, test 1 (C. difficile MMX 4381; [8]): 0
- resistant colonies identified, test 2 (C. difficile MMX 4381; [8]): 0
- spontaneous resistance frequency (C. difficile MMX 4381; [8]): <8 × 10^–10
- resistant colonies identified, mean (C. difficile MMX 4381; [9]): 0
- resistant colonies identified, test 1 (C. difficile MMX 4381; [9]): 0
- resistant colonies identified, test 2 (C. difficile MMX 4381; [9]): 0
- spontaneous resistance frequency (C. difficile MMX 4381; [9]): <8 × 10^–10
- resistant colonies identified, mean (C. difficile MMX 4381; [10]): 0
- resistant colonies identified, test 1 (C. difficile MMX 4381; [10]): 0
- resistant colonies identified, test 2 (C. difficile MMX 4381; [10]): 0
- spontaneous resistance frequency (C. difficile MMX 4381; [10]): <8 × 10^–10
- spontaneous frequency of mutation (C. difficile MMX 4381; C. difficile MMX 4381, lowest concentration tested): 8 × 10^–10
- spontaneous frequency of mutation (H. pylori MMX 3719; H. pylori MMX 3719, all concentrations tested): < 5 × 10^–9 μg/mL
- resistant colonies identified, mean (H. pylori MMX 3719; [11]): 0
- resistant colonies identified, test 1 (H. pylori MMX 3719; [11]): 0
- resistant colonies identified, test 2 (H. pylori MMX 3719; [11]): 0
- spontaneous resistance frequency (H. pylori MMX 3719; H. pylori MMX 3719, conc. 0.5 μg/mL, inoculum 1.90 × 10^8 CFU): <5 × 10^–9
- resistant colonies identified, mean (H. pylori MMX 3719; [12]): 0
- resistant colonies identified, test 1 (H. pylori MMX 3719; [12]): 0
- resistant colonies identified, test 2 (H. pylori MMX 3719; [12]): 0
- spontaneous resistance frequency (H. pylori MMX 3719; [12]): <5 × 10^–9
- resistant colonies identified, mean (H. pylori MMX 3719; [13]): 0
- resistant colonies identified, test 1 (H. pylori MMX 3719; [13]): 0
- resistant colonies identified, test 2 (H. pylori MMX 3719; [13]): 0
- spontaneous resistance frequency (H. pylori MMX 3719; [13]): <5 × 10^–9
- resistant colonies identified, mean (H. pylori MMX 3719; [14]): 0
- resistant colonies identified, test 1 (H. pylori MMX 3719; [14]): 0
- resistant colonies identified, test 2 (H. pylori MMX 3719; [14]): 0
- spontaneous resistance frequency (H. pylori MMX 3719; [14]): <5 × 10^–9
- resistant colonies identified, mean (G. Vaginalis MMX 5973; [15]): 0
- resistant colonies identified, test 1 (G. Vaginalis MMX 5973; [15]): 0
- resistant colonies identified, test 2 (G. Vaginalis MMX 5973; [15]): 0
- spontaneous resistance frequency (G. Vaginalis MMX 5973; G. Vaginalis MMX 5973, conc. 0.5 μg/mL, inoculum 4.50 × 10^8 CFU): <2 × 10^–9
- resistant colonies identified, mean (G. Vaginalis MMX 5973; [16]): 0
- resistant colonies identified, test 1 (G. Vaginalis MMX 5973; [16]): 0
- resistant colonies identified, test 2 (G. Vaginalis MMX 5973; [16]): 0
- spontaneous resistance frequency (G. Vaginalis MMX 5973; [16]): <2 × 10^–9
- resistant colonies identified, mean (G. Vaginalis MMX 5973; [17]): 0
- resistant colonies identified, test 1 (G. Vaginalis MMX 5973; [17]): 0
- resistant colonies identified, test 2 (G. Vaginalis MMX 5973; [17]): 0
- spontaneous resistance frequency (G. Vaginalis MMX 5973; [17]): <2 × 10^–9
- resistant colonies identified, mean (G. Vaginalis MMX 5973; [18]): 0
- resistant colonies identified, test 1 (G. Vaginalis MMX 5973; [18]): 0
- resistant colonies identified, test 2 (G. Vaginalis MMX 5973; [18]): 0
- spontaneous resistance frequency (G. Vaginalis MMX 5973; [18]): <2.00 × 10^–9
- spontaneous frequency of mutation (G. Vaginalis MMX 5973; G. vaginalis MMX 5973, all concentrations tested): < 2 × 10^–9 μg/mL
- MIC range ([4]; G. vaginalis isolates China (N = 24)): ≤0.004 to 0.06 mg/L
- MIC range ([4]; G. vaginalis isolates USA (N = 101)): ≤0.004 to 0.06 mg/L
- MIC range [5, 19]: ≤0.06 to 2 mg/L
- MIC range [5, 20]: ≤0.002 to 4 mg/L
- TNP-2198 concentration (Tissue distribution; ascites fluid, 24 h): BLOQ
- TNP-2198 concentration (Tissue distribution; brain, 12 h): BLOQ
- TNP-2198 concentration (Tissue distribution; brain, 24 h): BLOQ
- TNP-2198 concentration (Tissue distribution; plasma, 24 h): BLOQ
- TNP-2198 concentration (Tissue distribution; stomach content, 0.5 h): 3,264,000 ng/g
- TNP-2198 concentration (Tissue distribution; stomach content, 2 h): 1,750,320 ng/g
- TNP-2198 concentration (Tissue distribution; vaginal tissue, 24 h): BLOQ
- MIC range [6, 21]: ≤0.002 to 1 mg/L
- MIC range ([6]; H. pylori isolates USA (N = 200)): ≤0.001 to 2 mg/L
- MIC90 [7]: < 1 mg/L

SMILES: Cc1ncc([N+](=O)[O-])n1CCO [metronidazole, reference compound]
- mortality ([2]; 100 mg/kg QD oral, by day 4): 100%
- MIC range [5, 19]: ≤0.06 to 32 mg/L
- MIC range [5, 20]: 0.12 to 4 mg/L

SMILES: CO[C@H]1/C=C/O[C@@]2(C)Oc3c(C)c(O)c4c(O)c(c(/C=N/N5CCN(C)CC5)c(O)c4c3C2=O)NC(=O)/C(C)=C\C=C\[C@H](C)[C@H](O)[C@@H](C)[C@@H](O)[C@@H](C)[C@H](OC(C)=O)[C@@H]1C [rifampin, reference compound]
- MIC range [6, 21]: ≤0.06 to 64 mg/L

Reference: PMC8958509 (Journal of Medicinal Chemistry, 2022)
